Efflux pump mplx – inhibitors of Candida efflux pumps in yeast, primary screen, S. cerevisiae, Nile Red, multiplex | inhibition, % at 10 µM | hit rate 0.44% among 330,000 | AID 485275, 2010 | S. cerevisiae Candida pump triplex;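 active = plate passing quality check with inhibition over a set limit, or well fluorescence over plate mean plus 4 SD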;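 also: Nile Red retained in pooled yeast measured as flow cytometry median fluorescence; 0% = buffer negative control and 100% = Enniatin B positive control; higher means more Nile Red kept so more efflux inhibition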
SR-BI DiI inh – inhibitors of SR-BI mediated HDL lipid uptake, primary screen, ldlA[mSR-BI] cells, fluorescence, single point. Scavenger receptor class B member 1 (Mus musculus), Q61009. ldlA[mSR-BI] CHO cells, DiI-HDL uptake fluorescence, 3 h. hit rate 0.96% among 320,000. AID 488896, 2010. inhibition, % at 12.5 µM;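 active = mean replicate inhibition of at least 70% and a set share of replicates each scoring 70 or more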;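 also: 0% = median of neutral control wells and 100% = median of positive control wells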
Target sequence (Q61009 whole entry, looked up): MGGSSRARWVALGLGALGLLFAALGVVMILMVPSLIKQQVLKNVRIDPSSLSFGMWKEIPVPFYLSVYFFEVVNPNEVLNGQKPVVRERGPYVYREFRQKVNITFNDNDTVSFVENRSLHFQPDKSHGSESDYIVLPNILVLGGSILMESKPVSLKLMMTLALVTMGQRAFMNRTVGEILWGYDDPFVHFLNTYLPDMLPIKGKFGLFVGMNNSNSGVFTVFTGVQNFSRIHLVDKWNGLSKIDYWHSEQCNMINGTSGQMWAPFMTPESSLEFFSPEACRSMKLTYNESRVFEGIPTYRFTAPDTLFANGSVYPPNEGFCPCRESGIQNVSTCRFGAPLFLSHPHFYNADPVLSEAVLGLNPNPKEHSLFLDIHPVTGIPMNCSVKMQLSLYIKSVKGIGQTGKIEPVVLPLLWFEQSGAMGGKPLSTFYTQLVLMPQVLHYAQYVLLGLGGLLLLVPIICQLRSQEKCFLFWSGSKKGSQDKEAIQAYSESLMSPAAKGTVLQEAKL
FN deposition inh – inhibitors of fibronectin matrix deposition, primary screen, AH1F cells, Alexa488-fibronectin fluorescence, plate reader; AID 743247, 2014; AH1F fibroblasts, overnight; hit rate 0.086% among 350,000; inhibition, % at 12.6 µM;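 active = mean inhibition across replicates of 30% or more, regardless of how many single replicates reach that level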;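 also: positive control wells lacked labelled fibronectin entirely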
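material = AH1F fibroblast monolayer depositing Alexa488-labelled fibronectin into matrix | amount = 10000 AH1F cells/well | buffer or medium = DMEM plus 2% serum, read in PBS | incubation = 1 h cell adhesion before compound, then overnight fibronectin incubation | detection = fluorescence at 485 nm excitation, 525 nm emission | evaluation = percent inhibition as loss of matrix-bound fibronectin fluorescence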
SR-BI DiI-HDL act – activators of SR-BI mediated DiI-HDL uptake, primary screen, ldlA[mSR-BI] CHO cells, DiI fluorescence; 3 h; 100 = double the neutral-control signal; activation, % at 12.5 µM; hit rate 0.096% among 320,000;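 active = mean replicate activation of at least 60% and every replicate at or above 60%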;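 also: 0% = median plate neutral-control signal and 100% = twice that signal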
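System: CHO ldlA[mSR-BI] cells / Medium: HEPES-buffered (25 mM, pH 7.4) F12 plus 0.5% BSA / Probe or stimulus: labelled HDL, 10 µg/mL / Doses: single compound concentration, delivered by pin transfer / Schedule: 3 h, 37 °C / Measured by: DiI fluorescence, bottom read / Measure: cell-associated DiI fluorescence as measure of HDL uptake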
CaV13 ICDI inh – Disruptors of the CACNA1D IQ motif to Ca2+-dependent inactivation inhibitor domain association, primary screening, Förster resonance energy transfer in intact living … | hit rate 0.098% among 340,000 | AID 743397 | HEK cells, CFP/YFP FRET ICDI-IQ, plate reader, 10 min; percent FRET-ratio fall versus neutral wells | inhibition, % at 12.3 µM;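 active = mean replicate inhibition of at least 30% and at least 1% of replicates passing that level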;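 also: 0% = median of the neutral control wells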
* hit, by the source's call; x = not tested or not shown; + = active, no number. This is a sample that favours compounds with a hit; in the whole collection about 1.2% have one here.

SMILES	Efflux pump mplx	SR-BI DiI inh	FN deposition inh	SR-BI DiI-HDL act	CaV13 ICDI inh
COC(=O)C[C@@H]1CC[C@H]2[C@@H](COc3ccc(NC(=O)c4cccc(Cl)c4)cc3C(=O)N2C)O1	x	x	-10.2	x	x
COCCNc1nc(SCC(=O)N2CCN(c3ccccc3OC)CC2)nc2ccccc12	0.0	72.4*	x	-72.4	-10.0
C[C@H](CO)N1C[C@H](C)[C@H](CN(C)C(=O)c2cccc(F)c2)Oc2ncc(-c3ccccc3)cc2C1=O	x	x	34.5*	x	x
COc1cccc(NC(=O)N[C@@H]2C=C[C@@H](CC(=O)NCc3ccncn3)O[C@@H]2CO)c1	x	x	0.6	x	x
C[C@@H]1CN([C@H](C)CO)C(=O)c2cccc(NC(=O)C3CCCCC3)c2O[C@H]1CN(C)Cc1ccc(C(=O)Nc2ccccc2N)cc1	x	x	-10.6	x	x
O=c1[nH]c2ccc(NCc3ccccc3OCc3ccc(Cl)cc3)cc2[nH]1	0.0	71.7*	-1.9	-71.7	-0.1
CCOc1ccc(OCC)c(NS(=O)(=O)c2cccc3nsnc23)c1	0.7	-409.6	3.8	409.6*	-5.0
CC(C)CNC(=O)c1coc(=O)c(Br)c1	0.2	-18.7	+	18.7	-4.3
CCOc1ccccc1/C=C/c1onc(C)c1S(=O)(=O)N1CCC(C(=O)NC(C)C)CC1	-0.2	51.3	2.9	-51.3	-3.0
CCOC(=O)c1c(NC(=O)c2nn(CC)cc2Br)sc2c1CCCCC2	-0.1	59.3	-0.8	-59.3	-8.9
CCS(=O)(=O)Nc1ccc2c(c1)C(=O)N(C)C[C@@H](OC)[C@@H](C)CN(Cc1ccccn1)[C@@H](C)CO2	x	x	-18.5	x	x
COc1ccc(CCN2CC(C(=O)NCc3nc(C)c(C)s3)CCC2=O)cc1 (configuration not stated)	0.0	0.3	-1.2	-0.3	-5.1
C[C@H]1CN(C)C(=O)c2cc(NS(C)(=O)=O)ccc2O[C@H]1CN(C)C	x	x	6.8	x	x
CC(=O)NCCOc1nc(N2CCCCC2)nc(N2CCCCC2)n1	0.0	9.4	-5.7	-9.4	-5.2
Cc1ccccc1C(=O)N1CCN(c2ccc(NC(=O)c3ccccc3[N+](=O)[O-])cc2)CC1	-0.1	78.0*	-4.4	-78.0	-4.1
CC1CCc2c(C(=O)Nc3nccs3)csc2C1 (configuration not stated)	0.3	24.9	x	-24.9	-7.0
CC(C)(C)C(=O)N1CCN(c2ccc(NC(=O)c3ccc([N+](=O)[O-])o3)cc2)CC1	0.1	-12.9	11.0	12.9	-2.4
O=C(CCl)N1CCN(C(=O)C2COc3ccccc3O2)CC1 (configuration not stated)	0.0	-14.8	x	14.8	-6.0
C/C=C/c1ccc([C@@H]2[C@@H](CO)N(C(=O)C3CCCCC3)C23CN(C(=O)NC(C)C)C3)cc1	x	x	-3.8	x	x
Cc1ccccc1C(=O)Nc1cccc(NC(=O)c2ccc(F)cc2)c1	0.1	78.8*	4.3	-78.8	-19.0
Fc1cnc(N2CCN(c3ccccc3)CC2)nc1N1CCN(c2ccccc2)CC1	-0.1	56.9	30.5*	-56.9	-2.9
CN1OC[C@@H]2CN(Cc3ccccc3)[C@H](c3cccc(N4CCOCC4)c3)C[C@@H]21	x	5.8	-9.6	-5.8	-4.5
CC1=NN(c2nc(-c3ccc(C)cc3)cs2)C(=O)C1N=Nc1ccccc1O (configuration not stated)	-0.2	152.2*	-8.9	-152.2	-7.5
C=C1C(=O)C23CCC4C(C)(C(=O)OC)CCCC4(C)C2CCC1(O)C3 (configuration not stated)	x	-2.9	36.9*	2.9	-7.2
Cc1c(C(=O)Nc2ccncc2)sc2nc(-c3ccc(F)cc3)cn12	-0.1	76.7*	-10.6	-76.7	-3.9
SMILES	Efflux pump mplx	SR-BI DiI inh	FN deposition inh	SR-BI DiI-HDL act	CaV13 ICDI inh
COc1ccccc1Nc1ccc(NC(=O)c2cccc([N+](=O)[O-])c2C)cc1	0.1	83.5*	5.4	-83.5	-19.2
COc1ccc2c3c(n(C)c2c1)[C@H](CO)N(S(=O)(=O)c1cn(C)cn1)CC31CCN(C)CC1	x	x	-10.6	x	x
Cc1c2cc(O)c(=O)cc-2oc2cc(O)c(O)cc12	1.0*	1.0	x	-1.0	-9.4
CCCC(=O)Nc1ccc2c(c1)OC[C@H](C)N(C(=O)CC1CC1)C[C@@H](C)[C@@H](OC)CN(C)C2=O	x	x	2.0	x	x
C[C@@H]1CN([C@@H](C)CO)C(=O)Cc2cc(NC(=O)Nc3ccc(C(F)(F)F)cc3)ccc2O[C@@H]1CN(C)S(=O)(=O)c1ccc(Cl)cc1	-0.1	-89.9	-9.0	89.9*	-10.4
CO[C@H]1CN(C)C(=O)c2cc(NS(C)(=O)=O)ccc2OC[C@@H](C)N(Cc2cccnc2)C[C@H]1C	x	x	-23.3	x	x
Cn1cccc1-c1nc2ccc(NC(=O)c3ccc([N+](=O)[O-])cc3)cc2[nH]1	-0.1	86.9*	5.5	-86.9	-5.7
COc1ccc([N+](=O)[O-])cc1NC(=O)Nc1ccc(OC)c(OC)c1	0.1	76.0*	0.2	-76.0	-4.4
CO[C@H]1CN(C)C(=O)c2ccc(NC(=O)Nc3cccc(F)c3)cc2OC[C@H](C)N(C(=O)C2CC2)C[C@@H]1C	x	x	-0.8	x	x
COC(=O)COc1c(/C=C\c2nc(O)c([N+](=O)[O-])c(=O)[nH]2)cccc1OC	0.0	74.9*	0.6	-74.9	-19.6
Cc1ccccc1S(=O)(=O)NCC[C@H]1CC[C@H](NC(=O)C2CC2)[C@@H](CO)O1	x	x	-18.2	x	x
O=C(NCc1nnnn1-c1ccc(Cl)cc1)C1CC(=O)N(c2ccc(F)cc2)C1 (configuration not stated)	x	x	3.0	x	36.2*
Cc1noc(C)c1NC(=O)N(C)C[C@H]1Oc2c(NC(=O)CCCCCC(=O)Nc3ccccc3N)cccc2C(=O)N([C@@H](C)CO)C[C@H]1C	x	x	3.5	x	x
N#C/C=C/C(=C\Nc1ccc(Cl)cc1)S(=O)(=O)c1ccccc1	0.0	85.1*	-1.2	-85.1	-45.7
O=c1c2cc(N3CCOCC3)ccc2[nH]c(=S)n1CCCN1CCCC1	0.1	4.8	-14.2	-4.8	-6.0
O=C(CN1C(=O)CSc2ccc(S(=O)(=O)N3CCOCC3)cc21)NCCCN1CCCCC1	0.1	-10.9	-10.2	10.9	-7.6
CCOc1cc([N+](=O)[O-])cc(/C=N/NC(=O)c2c(-c3ccccc3)noc2C)c1O	0.0	72.0*	x	-72.0	x
O=C(N/N=C\c1c(O)ccc2ccccc12)c1ccc(S(=O)(=O)N2CCCCC2)cc1	0.1	143.1*	x	-143.1	-7.5
Cc1[nH]n(-c2ccc(Br)cc2)c(=O)c1/C=N/NC(=O)c1ccccc1	-0.1	136.4*	-3.0	-136.4	-3.2
C/C(=N\NC(=O)c1cc2ccccc2cc1O)c1ccc2c(c1)OCO2	-0.1	11.5	x	-11.5	x
Cc1ccc(/C=N/NC(=O)c2c(-c3ccccc3)noc2C)c(O)c1	0.4	107.7*	6.1	-107.7	-5.9

Screens: PubChem, several laboratories
